{"source": "ChEMBL document CHEMBL1137772", "about": "“Site-activated multifunctional chelator with acetylcholinesterase and neuroprotective-neurorestorative moieties for Alzheimer's therapy” (J Med Chem, 2009)", "key": {"SH-SY5Y [1]": {"tested_on": "SH-SY5Y", "test": "Cytotoxicity against human SH-SY5Y cells assessed as cell viability at 1 uM after 48 hrs by MTT assay relative to control", "type": "cell-based", "method_in_brief": "(§1)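 Human SH-SY5Y neuroblastoma cells were exposed to compound for 48 h, and viability was read by MTT assay. Mean ± SEM of three independent experiments.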"}, "[2]": {"biological_target": "Acetylcholinesterase (Electrophorus electricus) (UniProt O42275)", "sequence (O42275 24-633 limits assumed)": "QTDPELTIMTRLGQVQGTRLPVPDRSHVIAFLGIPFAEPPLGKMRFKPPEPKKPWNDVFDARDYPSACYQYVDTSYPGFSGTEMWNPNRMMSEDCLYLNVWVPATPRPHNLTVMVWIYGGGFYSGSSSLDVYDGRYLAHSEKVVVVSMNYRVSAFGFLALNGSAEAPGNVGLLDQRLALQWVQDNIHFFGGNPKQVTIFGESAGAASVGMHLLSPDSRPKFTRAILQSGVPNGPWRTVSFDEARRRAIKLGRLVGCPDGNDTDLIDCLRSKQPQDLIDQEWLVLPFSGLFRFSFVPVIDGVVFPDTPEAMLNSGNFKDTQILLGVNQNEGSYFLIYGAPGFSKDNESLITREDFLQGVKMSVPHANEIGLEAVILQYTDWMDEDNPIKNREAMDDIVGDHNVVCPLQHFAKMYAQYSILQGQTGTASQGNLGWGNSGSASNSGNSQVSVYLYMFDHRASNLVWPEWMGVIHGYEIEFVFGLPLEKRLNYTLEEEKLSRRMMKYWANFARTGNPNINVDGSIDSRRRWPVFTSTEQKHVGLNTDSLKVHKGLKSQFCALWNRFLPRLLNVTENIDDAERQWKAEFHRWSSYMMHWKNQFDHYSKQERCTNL", "test": "Induction of electric eel AChE-mediated drug hydrolysis assessed as release of HLA20-iron complex at 0.2 mM by UV visible spectroscopy in presence of FeSO4", "method_in_brief": "(§2)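 UV/vis absorption spectra were recorded in 5% NH4Ac, pH 7. Prochelator (0.2 mM) was activated before adding CuSO4 or FeSO4 (0.2 mM).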"}, "[3]": {"biological_target": "Acetylcholinesterase (Electrophorus electricus) (UniProt O42275)", "test": "[…] of electric eel AChE-mediated drug hydrolysis assessed as release of HLA20-copper complex at 0.2 mM by UV visible spectroscopy in presence of CuSO4", "method_in_brief": "as §2"}, "SH-SY5Y [4]": {"tested_on": "SH-SY5Y", "test": "Cytotoxicity against human SH-SY5Y cells assessed as decrease in cell viability at 50 uM after 48 hrs by MTT assay relative to control", "type": "cell-based", "method_in_brief": "as §1"}, "Acetylcholinesterase": {"biological_target": "T1, Acetylcholinesterase (Rattus norvegicus, UniProt P37136)", "T1 sequence (P37136 whole entry)": "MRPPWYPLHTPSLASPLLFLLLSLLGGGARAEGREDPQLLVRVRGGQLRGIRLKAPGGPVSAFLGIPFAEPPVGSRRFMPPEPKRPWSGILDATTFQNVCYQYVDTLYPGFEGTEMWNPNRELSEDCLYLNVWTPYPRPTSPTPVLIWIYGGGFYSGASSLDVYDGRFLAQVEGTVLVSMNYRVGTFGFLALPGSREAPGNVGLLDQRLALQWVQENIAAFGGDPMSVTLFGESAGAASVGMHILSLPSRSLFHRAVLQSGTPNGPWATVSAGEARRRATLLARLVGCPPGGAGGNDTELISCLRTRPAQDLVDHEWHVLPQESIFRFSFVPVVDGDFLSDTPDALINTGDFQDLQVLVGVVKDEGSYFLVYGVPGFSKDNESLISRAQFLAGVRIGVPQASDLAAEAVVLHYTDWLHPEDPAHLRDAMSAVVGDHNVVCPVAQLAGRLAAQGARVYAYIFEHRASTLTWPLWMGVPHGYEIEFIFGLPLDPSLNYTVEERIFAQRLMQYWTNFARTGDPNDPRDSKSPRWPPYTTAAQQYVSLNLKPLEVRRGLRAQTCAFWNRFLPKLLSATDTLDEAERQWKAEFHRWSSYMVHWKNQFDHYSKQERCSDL", "test": "Inhibition of AChE in Wistar rat brain homogenates by Ellman's method", "type": "tissue-based", "method_in_brief": "(§3)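 Modified Ellman method on rat brain homogenate enzymes, with acetylthiocholine as AChE substrate and butyrylthiocholine as BuChE substrate. For concentration–response, enzymes were preincubated with inhibitor for 3 h, and IC50 was obtained by nonlinear curve fitting. Mean ± SEM of three to five independent experiments, each in triplicate. The 1 µM AChE inhibition was followed as a time course.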"}, "[5]": {"biological_target": "T2, Acetylcholinesterase (Rattus norvegicus) (UniProt P37136)", "T2 sequence (whole entry)": "T1 sequence (P37136 whole entry)", "test": "Inhibition of AChE in Wistar rat brain homogenates at 1 uM by Ellman's method", "type": "tissue-based", "details": "TDE = time-dependent effect", "method_in_brief": "as §3"}, "Butyrylcholinesterase": {"biological_target": "Butyrylcholinesterase (Rattus norvegicus, UniProt Q9JKC1)", "sequence (Q9JKC1 whole entry)": "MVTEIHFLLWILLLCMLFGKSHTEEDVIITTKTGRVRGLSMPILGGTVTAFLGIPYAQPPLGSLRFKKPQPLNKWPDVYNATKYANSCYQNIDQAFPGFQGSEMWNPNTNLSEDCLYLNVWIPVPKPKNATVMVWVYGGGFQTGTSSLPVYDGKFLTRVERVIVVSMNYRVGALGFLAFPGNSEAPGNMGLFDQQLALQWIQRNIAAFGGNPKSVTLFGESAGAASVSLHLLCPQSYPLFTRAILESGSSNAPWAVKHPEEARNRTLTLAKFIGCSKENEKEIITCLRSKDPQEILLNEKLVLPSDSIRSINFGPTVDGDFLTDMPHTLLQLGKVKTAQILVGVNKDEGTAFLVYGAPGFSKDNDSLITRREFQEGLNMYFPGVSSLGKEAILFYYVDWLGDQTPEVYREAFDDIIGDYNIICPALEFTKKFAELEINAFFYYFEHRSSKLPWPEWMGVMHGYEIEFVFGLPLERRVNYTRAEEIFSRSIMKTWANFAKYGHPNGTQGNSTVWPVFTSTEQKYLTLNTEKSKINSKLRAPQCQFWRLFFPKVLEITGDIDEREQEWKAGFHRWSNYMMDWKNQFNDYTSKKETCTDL", "test": "Inhibition of BuChE in Wistar rat brain homogenates by Ellman's method", "type": "tissue-based", "method_in_brief": "as §3"}, "SH-SY5Y [6]": {"tested_on": "SH-SY5Y", "test": "Cytotoxicity against human SH-SY5Y cells assessed as decrease in cell viability at 25 uM after 48 hrs by MTT assay relative to control", "type": "cell-based", "method_in_brief": "as §1"}, "SH-SY5Y [7]": {"tested_on": "SH-SY5Y", "test": "Cytotoxicity against human SH-SY5Y cells assessed as decrease in cell viability at 10 uM after 48 hrs by MTT assay relative to control", "type": "cell-based", "method_in_brief": "as §1"}, "[8]": {"biological_target": "Butyrylcholinesterase (Rattus norvegicus) (UniProt Q9JKC1)", "sequence (Q9JKC1 as listed by the source)": "as the sequence (Q9JKC1 whole entry) above", "test": "Inhibition of BuChE in Wistar rat brain homogenates at 1 uM by Ellman's method", "type": "tissue-based", "details": "TDE = time-dependent effect"}, "Rattus norvegicus": {"species_on_record": "Rattus norvegicus", "test": "Selectivity ratio of IC50 for BuChE to IC50 for AChE in Wistar rat brain homogenates", "type": "tissue-based", "method_in_brief": "as §3"}}, "note": "Active and inactive are the calls of the source. No cut-off for these calls is given here."}
{"compound": "C#CCN1CCN(Cc2ccc(OC(=O)N(C)C)c3ncccc23)CC1", "values": [{"measurement": "Activity", "setting": "SH-SY5Y [1]", "result": "Non-toxic"}, {"measurement": "Activity", "setting": "[2]", "result": "Active"}, {"measurement": "Activity", "setting": "[3]", "result": "Active"}, {"measurement": "Activity", "setting": "SH-SY5Y [4]", "result": "Toxic"}, {"measurement": "IC50", "setting": "Acetylcholinesterase", "result": 0.5, "unit": "µM"}, {"measurement": "Activity", "setting": "[5]", "result": "tde"}, {"measurement": "IC50", "setting": "Butyrylcholinesterase", "result": 42.6, "unit": "µM"}, {"measurement": "Activity", "setting": "SH-SY5Y [6]", "result": "Toxic"}, {"measurement": "Activity", "setting": "SH-SY5Y [7]", "result": "Non-toxic"}, {"measurement": "Activity", "setting": "[8]", "result": "tde"}, {"measurement": "Ratio IC50", "setting": "Rattus norvegicus", "result": 85}]}
{"compound": "CCN(C)C(=O)Oc1cccc([C@H](C)N(C)C)c1", "values": [{"measurement": "Activity", "setting": "[5]", "result": "tde"}, {"measurement": "Activity", "setting": "[8]", "result": "tde"}]}
{"compound": "C#CCN1CCN(Cc2ccc(O)c3ncccc23)CC1", "values": [{"measurement": "Activity", "setting": "SH-SY5Y [1]", "result": "Non-toxic"}, {"measurement": "Activity", "setting": "SH-SY5Y [4]", "result": 98, "unit": "%"}, {"measurement": "Activity", "setting": "SH-SY5Y [6]", "result": 87, "unit": "%"}, {"measurement": "Activity", "setting": "SH-SY5Y [7]", "result": 60, "unit": "%"}]}
